Activity calls are given as the source filed them. The rule behind the calls is not given here.
Legend:
Type in all cases: functional
MDA-MB-231 = assay: Cytotoxicity against human MDA-MB-231 cells after 72 hrs by SRB assay
Method in brief: (§1)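 Cells seeded at 5 × 10³/well and grown 24 h; one plate per line fixed at this point as T_z reference. Exposure to vehicle or compound for a further 72 h. Wash in PBS, fix 15 min in 1% glutaraldehyde, stain 30 min at rt with 0.4% SRB, rinse in 1% acetic acid, extract into 10 mM trizma base, read A490. NCI algorithm; GI50 interpolated from dose curves.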

A549 = assay: Cytotoxicity against human A549 cells after 72 hrs by SRB assay; method in brief: as §1
HT-29 = assay: Cytotoxicity against human HT-29 cells after 72 hrs by SRB assay; method in brief: as §1

Compound	GI50 (MDA-MB-231; MDA-MB-231, 72 h)	GI50 (A549; A549, 72 h)	GI50 (HT-29; HT-29, 72 h)	GI50 (A549)	GI50 (HT-29)	GI50 (MDA-MB-231)
CC(=O)/N=C1\NCCC(c2cn(C)c3cc(Br)ccc23)N1 (racemic)	8.02 µM	6.3 µM	4.3 µM	–	–	–
Cn1cc(C2CCN=C(N)N2)c2ccccc21 (racemic)	1.71 µM	2.67 µM	4.29 µM	–	–	–
Cn1cc(C2CCN=C(N)N2)c2ccc(Br)cc21 (racemic)	8.79 µM	9.11 µM	4.56 µM	–	–	–
Cn1cc(C2CCN=C(N)N2)c2cc(Br)ccc21 (racemic)	25.7 µM	–	13.7 µM	inactive	–	–
Cn1cc(C2CC(=O)N=C(N)N2)c2ccc(Br)cc21 (racemic)	2.86 µM	–	–	inactive	inactive	–
NC1=NCCC(c2c[nH]c3cc(Br)ccc23)N1 (racemic)	19.1 µM	–	21.1 µM	inactive	–	–
CC(=O)/N=C1\NCCC(c2c[nH]c3cc(Br)ccc23)N1 (racemic)	5.67 µM	6.86 µM	2.12 µM	–	–	–
CC(=O)/N=C1\NCCC(c2cn(C)c3ccccc23)N1 (racemic)	14.4 µM	10.7 µM	7.4 µM	–	–	–
CC(=O)/N=C1\NCCC(c2cn(C)c3ccc(Br)cc23)N1 (racemic)	0.94 µM	0.43 µM	0.31 µM	–	–	–
COn1cc(C2CC(=O)N=C(N)N2)c2cc(Br)c(Br)cc21 (racemic)	–	–	–	inactive	inactive	inactive
COn1cc(C2CC(=O)N=C(N)N2)c2ccccc21 (racemic)	–	–	–	inactive	inactive	inactive
COn1cc(C2CCN=C(N)N2)c2ccccc21 (racemic)	–	–	–	inactive	inactive	inactive
Cn1cc(C2CC(=O)N=C(N)N2)c2cc(Br)ccc21 (racemic)	–	–	–	inactive	inactive	inactive
Cn1cc(C2CC(=O)N=C(N)N2)c2ccccc21 (racemic)	–	–	–	inactive	inactive	inactive
NC1=NC(=O)CC(c2c[nH]c3cc(Br)ccc23)N1 (racemic)	–	–	–	inactive	inactive	inactive
NC1=NC(=O)CC(c2c[nH]c3ccc(Br)cc23)N1 (racemic)	–	–	–	inactive	inactive	inactive
NC1=NCCC(c2c[nH]c3cc(Br)c(Br)cc23)N1 (racemic)	–	–	–	inactive	inactive	inactive
NC1=NCCC(c2c[nH]c3ccc(Br)cc23)N1 (racemic) [APLICYANIN A]	0.27 µM	0.27 µM	0.11 µM	–	–	–
CC(=O)/N=C1\NCCC(c2c[nH]c3ccc(Br)cc23)N1 (racemic) [APLICYANIN B]	0.98 µM	0.51 µM	0.33 µM	–	–	–
COn1cc(C2CCN=C(N)N2)c2cc(Br)c(Br)cc21 (racemic) [APLICYANIN E]	10.9 µM	–	–	inactive	inactive	–

— ChEMBL document CHEMBL1154620, “Total synthesis and antiproliferative activity screening of (+/-)-aplicyanins A, B and E and related analogues” (2009)
